From ChEMBL document CHEMBL1157328, “Linear sesquiterpene lactones from Anthemis auriculata and their antibacterial activity” (2006)
In brackets after ≈: the same amount, converted by molar mass.

What was measured:
[1] = system: Candida albicans; assay: Antifungal activity against Candida albicans isolate after 72 hrs by serial dilution technique; type: functional
Summary of the method: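 Candida albicans clinical isolate kept on Sabouraud agar at +4 °C, subcultured monthly. Compounds dissolved at 10 mg/mL in DMSO, diluted in medium to 1000 μg/mL, tested at final […] by serial microdilution in 96-well plates. Inoculum adjusted with saline to ~1.0×10^5 per well. Incubated 72 h at 28 °C. MIC recorded.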

[2] = system: Escherichia coli; assay: Antibacterial activity against Escherichia coli ATCC 35218 after 48 hrs by serial dilution technique; type: functional; conditions: ATCC 35218, 48 h
Summary of the method: (§1)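 Broth microdilution MIC in 96-well plates. Compounds dissolved at 10 mg/mL in DMSO, diluted in nutrient medium to 1000 μg/mL, tested at final […] in serial dilution. Bacteria grown overnight at 37 °C in TSB (~10^9 cells/mL), adjusted with sterile saline to ~1.0×10^5 per well. Plates incubated 48 h at 37 °C.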

[3] = system: Proteus mirabilis; assay: Antibacterial activity against Proteus mirabilis isolate after 48 hrs by serial dilution technique; type: functional; summary of the method: as §1
[4] = system: Agrobacterium tumefaciens; assay: Antibacterial activity against Agrobacterium tumefaciens A281 after 48 hrs by serial dilution technique; type: functional; conditions: A281, 48 h; summary of the method: as §1
[5] = system: Pseudomonas tolaasii; assay: Antibacterial activity against Pseudomonas tolaasii after 48 hrs by serial dilution technique; type: functional; summary of the method: as §1
[6] = system: Salmonella enteritidis; assay: Antibacterial activity against Salmonella enteritidis ATCC 13076 after 48 hrs by serial dilution technique; type: functional, Salmonella enterica subsp. enterica serovar Enteritidis; conditions: Salmonella enterica, ATCC 13076, 48 h; summary of the method: as §1
[7] = system: Staphylococcus aureus; assay: Antibacterial activity against Staphylococcus aureus ATCC 6538 after 48 hrs by serial dilution technique; type: functional; conditions: ATCC 6538, 48 h; summary of the method: as §1
[8] = system: Micrococcus luteus; assay: Antibacterial activity against Micrococcus luteus isolate after 48 hrs by serial dilution technique; type: functional; summary of the method: as §1
[9] = system: Micrococcus luteus; assay: Antibacterial activity against Sarcina lutea ATCC 9341 after 48 hrs by serial dilution technique; type: functional; conditions: ATCC 9341, 48 h; summary of the method: as §1
[10] = system: Bacillus cereus; assay: Antibacterial activity against Bacillus cereus isolate after 48 hrs by serial dilution technique; type: functional; summary of the method: as §1
[11] = system: Pseudomonas aeruginosa; assay: Antibacterial activity against Pseudomonas aeruginosa isolate after 48 hrs by serial dilution technique; type: functional; summary of the method: as §1

Row | Structure (SMILES) | MIC [1] [µM] | MIC [2] [µM] | MIC [3] [µM] | MIC [4] [µM] | MIC [5] [µM] | MIC [6] [µM] | MIC [7] [µM] | MIC [8] [µM] | MIC [9] [µM] | MIC [10] [µM] | MIC [11] [µM]
1 | c1ccc(-c2ccc(C(c3ccccc3)n3ccnc3)cc2)cc1 (stereo not drawn) [BIFONAZOLE] | 644 (≈ 200 µg/mL) | – | – | – | – | – | – | – | – | – | –
2 | CN[C@@H]1[C@H](O[C@H]2[C@H](O[C@H]3[C@H](O)[C@@H](O)[C@H](N=C(N)N)[C@@H](O)[C@@H]3N=C(N)N)O[C@@H](C)[C@]2(O)C=O)O[C@@H](CO)[C@H](O)[C@H]1O [STREPTOMYCIN] | – | 68.6 (≈ 39.9 µg/mL) | 137 (≈ 79.8 µg/mL) | 68.6 (≈ 39.9 µg/mL) | 137 (≈ 79.8 µg/mL) | 137 (≈ 79.8 µg/mL) | 34.3 (≈ 19.9 µg/mL) | 34.3 (≈ 19.9 µg/mL) | 34.3 (≈ 19.9 µg/mL) | 34.3 (≈ 19.9 µg/mL) | –
3 | COC(=O)c1ccc(O)c(OC)c1 [METHYL VANILLATE] | 275 (≈ 50 µg/mL) | 275 (≈ 50 µg/mL) | – | 275 (≈ 50 µg/mL) | 275 (≈ 50 µg/mL) | 275 (≈ 50 µg/mL) | 137 (≈ 25 µg/mL) | 137 (≈ 25 µg/mL) | 137 (≈ 25 µg/mL) | 137 (≈ 25 µg/mL) | –
4 | C=C1C(=O)OCC1C/C=C(\C)CC(=O)C=C(C)C (stereo not drawn) [ANTHECOTULIDE] | 101 (≈ 25.1 µg/mL) | 101 (≈ 25.1 µg/mL) | 202 (≈ 50.2 µg/mL) | 101 (≈ 25.1 µg/mL) | 202 (≈ 50.2 µg/mL) | 202 (≈ 50.2 µg/mL) | 101 (≈ 25.1 µg/mL) | 101 (≈ 25.1 µg/mL) | 51 (≈ 12.7 µg/mL) | 51 (≈ 12.7 µg/mL) | 202 (≈ 50.2 µg/mL)

The remaining compounds from weak to strong by MIC [2], led by results:

Row | MIC [1] [µM] | MIC [2] [µM] | MIC [3] [µM] | MIC [4] [µM] | MIC [5] [µM] | MIC [6] [µM] | MIC [7] [µM] | MIC [8] [µM] | MIC [9] [µM] | MIC [10] [µM] | MIC [11] [µM] | Structure (SMILES)
5 | 189 (≈ 50 µg/mL) | 189 (≈ 50 µg/mL) | 189 (≈ 50 µg/mL) | 94.7 (≈ 25 µg/mL) | 189 (≈ 50 µg/mL) | 189 (≈ 50 µg/mL) | 47 (≈ 12.4 µg/mL) | 94.7 (≈ 25 µg/mL) | 47 (≈ 12.4 µg/mL) | 94.7 (≈ 25 µg/mL) | 189 (≈ 50 µg/mL) | C=C1C(=O)OC[C@H]1[C@@H](O)/C=C(\C)CC(=O)C=C(C)C
6 | 117 (≈ 50.1 µg/mL) | 117 (≈ 50.1 µg/mL) | 117 (≈ 50.1 µg/mL) | 29.3 (≈ 12.5 µg/mL) | 117 (≈ 50.1 µg/mL) | 117 (≈ 50.1 µg/mL) | 29.3 (≈ 12.5 µg/mL) | 58.7 (≈ 25 µg/mL) | 14.7 (≈ 6.27 µg/mL) | 58.7 (≈ 25 µg/mL) | 117 (≈ 50.1 µg/mL) | C=C1CC[C@]2(C)CC[C@]3(C)[C@H](CC[C@@H]4[C@@]5(C)CC[C@H](O)C(C)(C)[C@@H]5CC[C@]43C)[C@@H]2[C@@H]1C
7 | 81.7 (≈ 25 µg/mL) | 81.7 (≈ 25 µg/mL) | 163 (≈ 50.1 µg/mL) | 81.7 (≈ 25 µg/mL) | 163 (≈ 50.1 µg/mL) | 163 (≈ 50.1 µg/mL) | 81.7 (≈ 25 µg/mL) | 81.7 (≈ 25 µg/mL) | 40.8 (≈ 12.5 µg/mL) | 81.7 (≈ 25 µg/mL) | 163 (≈ 50.1 µg/mL) | C=C1C(=O)OC[C@H]1[C@H](/C=C(\C)CC(=O)C=C(C)C)OC(C)=O
